In ChEMBL document CHEMBL1806428, “Design and synthesis of spiro derivatives of parthenin as novel anti-cancer agents” (Eur J Med Chem, 2011):
Activity calls are given as the source filed them. No cut-off for these calls is given here.

Experiments:
SW-620 [1] = assay: Cytotoxicity against human SW620 cells assessed as cell growth after 48 hrs by sulforhodamine B assay; format: functional, cell-based; conditions: Homo sapiens, SW-620, 48 h
Method in brief: (§1)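 Log-phase cells seeded at 10^4/well and allowed to attach for 24 h at 37 °C, 5% CO2. Exposed for 48 h to 0.1–100 (1:10 serial dilutions), four replicate wells per condition. Fixed with cold 50% TCA for 1 h at 4 °C, stained with sulforhodamine B, dye dissolved in Tris, OD read at 540 nm. Blank-subtracted growth expressed relative to untreated cells (100%); IC50 reported.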

[2] = Partition coefficient, log P of the compound; format: physicochemical; conditions: octanol/water
DU-145 = assay: Cytotoxicity against human DU145 cells assessed as cell growth after 48 hrs by sulforhodamine B assay; format: functional, cell-based; conditions: Homo sapiens, DU-145, 48 h; method in brief: as §1
PC-3 = assay: Cytotoxicity against human PC3 cells assessed as cell growth after 48 hrs by sulforhodamine B assay; format: functional, cell-based; conditions: Homo sapiens, PC-3, 48 h; method in brief: as §1
Ehrlich [3] = assay: Antitumor activity against mouse EAC cells transplanted in ip dosed Swiss albino mouse assessed as tumor growth inhibition administered for 9 days; format: functional, organism-based
Method in brief: (§2)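 EAC ascites model: mice of the same sex, 20 ± 3 g, injected intraperitoneally with 1 × 10^7 cells from a donor bearing 8–10 day old ascites tumor (day 0). Randomised the next day, 7 per test group and 10 controls. Doses were suspended in 1% gum acacia and given i.p. for nine consecutive days; controls received saline 0.2 mL i.p. On day 12, ascitic fluid volume and tumor cell count were measured, and % inhibition was calculated from cell number versus control.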

Mus musculus [4] = assay: Toxicity in Swiss albino mouse transplanted with mouse EAC cells assessed as mortality at 50 mg/kg, ip administered for 9 days measured on day 3rd; format: organism-based, Ehrlich; design: dose 50 mg/kg, route intraperitoneal; conditions: in vivo, 216 h; method in brief: as §2
Mus musculus [5] = assay: Toxicity in Swiss albino mouse transplanted with mouse EAC cells assessed as mortality at 25 mg/kg, ip administered for 9 days measured on day 2nd; format: organism-based, Ehrlich; design: dose 25 mg/kg, route intraperitoneal; conditions: in vivo, 216 h; method in brief: as §2
Mus musculus [6] = assay: Toxicity in Swiss albino mouse model of Ehrlich Ascites tumor assessed as mortality at 25 mg/kg, ip administered for 9 days measured on fourth day; format: organism-based; design: dose 25 mg/kg, route intraperitoneal; conditions: in vivo, 216 h
[7] = Antitumor activity against mouse Ehrlich Ascites tumor xenografted in Swiss albino mouse assessed as decrease in tumor weight at 10 mg/kg, ip administered for 9 days (reference value: 1708+/-51.07 mg); format: functional; conditions: route intraperitoneal
Ehrlich [8] = assay: Antitumor activity against mouse EAC cells transplanted in Swiss albino mouse assessed as decrease in tumor cells in ascetic fluid at 10 mg/kg, ip administered for 9 days (reference value: 4.57+/-0.39 mL); format: functional, organism-based; design: dose 10 mg/kg; method in brief: as §2
Mus musculus [9] = assay: Toxicity in Swiss albino mouse transplanted with EAC cells assessed as mortality at 50 mg/kg, ip administered for 9 days measured on day 2nd; format: organism-based, Ehrlich; design: dose 50 mg/kg, route intraperitoneal; conditions: in vivo, 216 h; method in brief: as §2
[10] = Antitumor activity against mouse EAC cells transplanted in Swiss albino mouse assessed as tumor growth inhibition at 10 mg/kg, ip administered for 9 days (reference value: 4.57+/-0.39 mL); format: functional; conditions: Ehrlich, 216 h, route intraperitoneal, read-out: GI; method in brief: as §2
[11] = Antitumor activity against mouse Ehrlich Ascites tumor xenografted in Swiss albino mouse assessed as tumor growth inhibition at 10 mg/kg, ip administered for 9 days measured on day 13; format: functional; conditions: route intraperitoneal, read-out: GI
Mus musculus [12] = assay: Toxicity in ip dosed Swiss albino mouse transplanted with mouse EAC cells assessed as mortality administered for 9 days; format: organism-based, Ehrlich; conditions: in vivo, 216 h; method in brief: as §2
[13] = Antitumor activity against mouse EAC cells transplanted in Swiss albino mouse assessed as decrease in astic fluid volume at 10 mg/kg, ip administered for 9 days (reference value: 4.57+/-0.39 mL); format: functional, Ehrlich; conditions: route intraperitoneal; method in brief: as §2
Mus musculus [14] = assay: Toxicity in Swiss albino mouse model of Ehrlich Ascites tumor assessed as mortality at 50 mg/kg, ip administered for 9 days measured on second day; format: organism-based; design: dose 50 mg/kg, route intraperitoneal; conditions: in vivo, 216 h
Mus musculus [15] = assay: Toxicity in Swiss albino mouse transplanted with EAC cells assessed as mortality at 25 mg/kg, ip administered for 9 days measured on day 4th; format: organism-based, Ehrlich; design: dose 25 mg/kg, route intraperitoneal; conditions: in vivo, 216 h; method in brief: as §2
[16] = Antitumor activity against mouse Ehrlich Ascites tumor xenografted in Swiss albino mouse assessed as decrease in tumor weight at 20 mg/kg, ip administered for 9 days (reference value: 1708+/-51.07 mg); format: functional; conditions: route intraperitoneal
[17] = Antitumor activity against mouse Ehrlich Ascites tumor xenografted in Swiss albino mouse assessed as tumor growth inhibition at 20 mg/kg, ip administered for 9 days measured on day 13; format: functional; conditions: route intraperitoneal, read-out: GI
SW-620 [18] = assay: Induction of apoptosis in human SW620 cells assessed as DNA fragmentation at 5 uM after 6 hrs by gel electrophoresis; format: functional, cell-based
SW-620 [19] = assay: Cell cycle arrest in human SW620 cells assessed as increase in sub-G1 DNA content at 5 uM after 24 hrs using propidium iodide staining by flow cytometry (reference value: 3.45%); format: functional

| SMILES | IC50 (SW-620 [1]) | logP [2] | IC50 (DU-145) | IC50 (PC-3) | also measured |
| --- | --- | --- | --- | --- | --- |
| C[C@H]1CC[C@@H]2[C@@H](OC(=O)[C@]23CN3c2cccc([N+](=O)[O-])c2)[C@]2(C)C(=O)C=C[C@@]12O | 61 µM | 1.31 | 30 µM | 10.1 µM | – |
| COC(=O)c1cccc(N2C[C@]23C(=O)O[C@@H]2[C@H]3CC[C@H](C)[C@]3(O)C=CC(=O)[C@@]23C)c1 | 30 µM | 1.52 | 18.5 µM | 10.1 µM | – |
| C[C@H]1CC[C@@H]2[C@@H](OC(=O)[C@]23CC(c2ccc(F)cc2)=NO3)[C@]2(C)C(=O)C=C[C@@]12O | 3.6 µM | 1.57 | 13 µM | 27 µM | – |
| COc1ccc(N2C[C@]23C(=O)O[C@@H]2[C@H]3CC[C@H](C)[C@]3(O)C=CC(=O)[C@@]23C)cc1 | 30 µM | 1.41 | 78 µM | 12 µM | – |
| C=C1C(=O)O[C@@H]2[C@H]1CC[C@H](C)[C@]1(O)C=CC(=O)[C@@]21C [PARTHENIN] | 38.7 µM | – | 31.1 µM | 40.3 µM | growth inhibition (GI) (Ehrlich [3]): Dose-dependent effect; Activity (Mus musculus [4]): Toxic; Activity (Mus musculus [5]): Toxic; Activity (Mus musculus [6]): Toxic; Activity [7]: 1542.86 mg; Activity (Ehrlich [8]): Active; Activity (Mus musculus [9]): Toxic; inhibition in vivo at 10 mg/kg [10]: 12%; inhibition in vivo at 10 mg/kg [11]: 9.69%; Activity (Mus musculus [12]): Toxic; Activity [13]: 3.92 mL; Activity (Mus musculus [14]): Toxic; Activity (Mus musculus [15]): Toxic |
| COc1ccc(C2=NO[C@]3(C2)C(=O)O[C@@H]2[C@H]3CC[C@H](C)[C@]3(O)C=CC(=O)[C@@]23C)cc1 | 41 µM | 1.47 | 20 µM | 35 µM | – |
| Cc1cccc(N2C[C@]23C(=O)O[C@@H]2[C@H]3CC[C@H](C)[C@]3(O)C=CC(=O)[C@@]23C)c1 | 15 µM | 1.83 | 62.5 µM | 61.5 µM | – |
| C[C@H]1CC[C@@H]2[C@@H](OC(=O)[C@]23CC(c2cccc([N+](=O)[O-])c2)=NO3)[C@]2(C)C(=O)C=C[C@@]12O | 49 µM | 1.37 | 51 µM | 55 µM | – |
| Cc1cccc(C2=NO[C@]3(C2)C(=O)O[C@@H]2[C@H]3CC[C@H](C)[C@]3(O)C=CC(=O)[C@@]23C)c1 | 15 µM | 1.86 | 28 µM | 66.6 µM | – |
| O=c1[nH]cc(F)c(=O)[nH]1 [FLUOROURACIL] | – | – | – | – | Activity [16]: 832.28 mg; inhibition in vivo at 20 mg/kg [17]: 51.3% |
| C[C@H]1CC[C@@H]2[C@@H](OC(=O)[C@]23CC(c2ccc(Cl)cc2)=NO3)[C@]2(C)C(=O)C=C[C@@]12O | 51 µM | 2.09 | 43 µM | 49 µM | – |
| C[C@H]1CC[C@@H]2[C@@H](OC(=O)[C@]23CC(c2ccccc2)=NO3)[C@]2(C)C(=O)C=C[C@@]12O | 45.4 µM | 1.41 | 39.8 µM | 46 µM | – |
| C[C@H]1CC[C@@H]2[C@@H](OC(=O)[C@]23CN3c2ccccc2[N+](=O)[O-])[C@]2(C)C(=O)C=C[C@@]12O | 33 µM | 1.31 | 28 µM | 10 µM | – |
| C[C@H]1CC[C@@H]2[C@@H](OC(=O)[C@]23CC(c2ccc([N+](=O)[O-])cc2)=NO3)[C@]2(C)C(=O)C=C[C@@]12O | 9 µM | 1.37 | 7 µM | 12 µM | – |
| C[C@H]1CC[C@@H]2[C@@H](OC(=O)[C@]23CC(c2ccc(N(C)C)cc2)=NO3)[C@]2(C)C(=O)C=C[C@@]12O | 5.1 µM | 1.51 | 4.5 µM | 6.3 µM | – |
| C[C@H]1CC[C@@H]2[C@@H](OC(=O)[C@]23CN3c2cccc(Cl)c2)[C@]2(C)C(=O)C=C[C@@]12O | 48.4 µM | 2.03 | 39.5 µM | 86.1 µM | – |
| C[C@H]1CC[C@@H]2[C@@H](OC(=O)[C@]23CC(c2ccccc2Br)=NO3)[C@]2(C)C(=O)C=C[C@@]12O | 44 µM | 2.22 | 18 µM | 51 µM | – |
| C[C@H]1CC[C@@H]2[C@@H](OC(=O)[C@]23CC(c2c(Cl)cccc2Cl)=NO3)[C@]2(C)C(=O)C=C[C@@]12O | 43 µM | 2.67 | 38 µM | 56 µM | – |
| Cc1ccccc1C1=NO[C@]2(C1)C(=O)O[C@@H]1[C@H]2CC[C@H](C)[C@]2(O)C=CC(=O)[C@@]12C | 5 µM | 1.86 | 12 µM | 10 µM | – |
| C[C@H]1CC[C@@H]2[C@@H](OC(=O)[C@]23CC(c2ccc(O)cc2)=NO3)[C@]2(C)C(=O)C=C[C@@]12O | 89 µM | 0.932 | 93 µM | 20 µM | – |
| Cc1ccc(C2=NO[C@]3(C2)C(=O)O[C@@H]2[C@H]3CC[C@H](C)[C@]3(O)C=CC(=O)[C@@]23C)cc1 | 2.5 µM | 1.86 | 14 µM | 14 µM | – |
| CC[C@@]1(O)C(=O)OCc2c1cc1n(c2=O)Cc2cc3ccccc3nc2-1 [CAMPTOTHECIN] | – | – | – | – | Activity (SW-620 [18]): Active; Activity (SW-620 [19]): 60% |
| COc1cc(C2=NO[C@]3(C2)C(=O)O[C@@H]2[C@H]3CC[C@H](C)[C@]3(O)C=CC(=O)[C@@]23C)ccc1O | 88 µM | 0.75 | 71 µM | 16 µM | – |
| Cc1ccccc1N1C[C@]12C(=O)O[C@@H]1[C@H]2CC[C@H](C)[C@]2(O)C=CC(=O)[C@@]12C | 22 µM | 1.83 | 30 µM | 12.5 µM | – |
| C[C@H]1CC[C@@H]2[C@@H](OC(=O)[C@]23CC(c2ccccc2F)=NO3)[C@]2(C)C(=O)C=C[C@@]12O | 11 µM | 1.57 | 24 µM | 8.2 µM | – |
| Cc1ccc(N2C[C@]23C(=O)O[C@@H]2[C@H]3CC[C@H](C)[C@]3(O)C=CC(=O)[C@@]23C)cc1 | 32 µM | 1.83 | 36 µM | 25 µM | – |
| C[C@H]1CC[C@@H]2[C@@H](OC(=O)[C@]23CC(c2ccc(C#N)cc2)=NO3)[C@]2(C)C(=O)C=C[C@@]12O | 53 µM | 1.17 | 26 µM | 32 µM | – |
| C[C@H]1CC[C@@H]2[C@@H](OC(=O)[C@]23CC(c2ccccc2[N+](=O)[O-])=NO3)[C@]2(C)C(=O)C=C[C@@]12O | 40 µM | 1.37 | 34 µM | 37 µM | – |
